Results taken from PMC3517121 (Chembiochem : a European journal of chemical biology, 2011).
Where two headings read alike, the source gives them in different places.

What was measured:
[1] = Solubility in water; type: physicochemical; conditions: qualitative statement
[2] = Molar absorption coefficient; type: physicochemical
Procedure, shortened: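 Test cross-linker concentration fixed by 1H NMR in DMSO-d6 with a known concentration of 1,2-dichloroethane, comparing the DCE methylene signal with the cross-linker α-methylene signal. The NMR solution was then diluted in DMSO or in 10 mM phosphate buffer pH 7.0, and UV-Vis spectra were recorded to calculate the molar absorption coefficient.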

[3] = cited from earlier work

For `CC(=O)Nc1ccc(N=Nc2ccc(-c3ccc(N=Nc4ccc(NC(C)=O)cc4)cc3)cc2)cc1` [BPDB(r), 4,4’-bis(4-acetamidophenyl)diazenylbiphenyl], the solubility in water [1] was “not soluble in water”.
For `O=C(CCl)Nc1ccc(N=Nc2ccc(-c3ccc(N=Nc4ccc(NC(=O)CCl)cc4)cc3)cc2)cc1` [BPDB, 4,4’-bis(4-(2-chloroacetamido)phenyl)diazenylbiphenyl], the molar absorption coefficient ([2]; at 400 nm in DMSO) was 60,000 M^-1cm^-1.
For `O=C(CCl)Nc1ccc(N=Nc2ccc(-c3ccc(N=Nc4ccc(NC(=O)CCl)cc4)cc3S(=O)(=O)O)c(S(=O)(=O)O)c2)cc1` [BPDBS, 4,4’-bis(4-(2-chloroacetamido)phenyl)diazenylbiphenyl-2,2’-disulfonate], the molar absorption coefficient ([2]; at 360 nm in sodium phosphate buffer, pH 7.0) was 45,000 M^-1cm^-1, the molar absorption coefficient ([2]; at 380 nm in DMSO) was 52,000 M^-1cm^-1 and the solubility in water [1] was “water-soluble”.
In the case of `O=C(CCl)Nc1ccc(N=Nc2ccc(NC(=O)CCl)c(S(=O)(=O)O)c2)cc1S(=O)(=O)O` [BSBCA, 3,3’-bis(sulfonato)-4,4’-bis(chloroacetamide)azobenzene], the molar absorption coefficient [3] is given as 27,000 M^-1 cm^-1.
